Columns and labels:
[1] = The stability constant of adduct formation for cysteine at pH 5.69; type: ADME
How it was run: (§1)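 Spectrophotometric measurement at 20 °C in 10-mm cells, with pH checked by meter. Aqueous solutions held 4×10^-6 M alkaloid, 4×10^-6 to 1.6×10^-2 M thiol, and 4×10^-3 M hexadecyltrimethylammonium bromide, in phosphate buffers of ionic strength 0.05. The stability constant (K) of the thiol–iminium adduct was taken at the stated pH.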

[2] = The stability constant of adduct formation for glutathione at pH 5.28; type: ADME; how it was run: as §1
[3] = The stability constant of adduct formation for glutathione at pH 5.69; type: ADME; how it was run: as §1
[4] = The stability constant of adduct formation for thioethanol at pH 5.28; type: ADME; how it was run: as §1
[5] = The stability constant of adduct formation for thioethanol at pH 5.69; type: ADME; how it was run: as §1
[6] = target: T1, Alanine aminotransferase 1 (Rattus norvegicus) (UniProt P25409); assay: Concentration for complete inactivation of alanine aminotransferase
T1 sequence (whole entry): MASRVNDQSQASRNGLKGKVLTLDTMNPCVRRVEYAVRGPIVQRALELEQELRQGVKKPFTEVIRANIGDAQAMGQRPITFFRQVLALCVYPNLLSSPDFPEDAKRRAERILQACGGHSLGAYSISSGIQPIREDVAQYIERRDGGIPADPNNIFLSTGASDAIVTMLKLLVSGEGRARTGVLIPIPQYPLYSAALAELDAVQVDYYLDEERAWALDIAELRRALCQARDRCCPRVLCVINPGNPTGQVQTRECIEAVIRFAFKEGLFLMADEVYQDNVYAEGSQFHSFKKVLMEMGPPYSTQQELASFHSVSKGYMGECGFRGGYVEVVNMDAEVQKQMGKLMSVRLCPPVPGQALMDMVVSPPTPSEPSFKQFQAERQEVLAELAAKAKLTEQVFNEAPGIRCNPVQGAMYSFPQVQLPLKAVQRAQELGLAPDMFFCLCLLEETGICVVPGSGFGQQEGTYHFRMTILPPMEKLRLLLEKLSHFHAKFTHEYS
How it was run: (§2)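 Partially purified rat liver ALT (ammonium sulfate fraction from prednisolone-treated male Wistar rats, lyophilized, diluted in 0.1 M pH 7.4 potassium phosphate). Enzyme preincubated with alkaloid at pH 7.4, room temperature, 30 min. Then added to substrate (8.33×10^-2 M L-alanine, 1.67×10^-3 M 2-oxoglutarate, pH 7.4) at 30 °C. Product read by 2,4-dinitrophenylhydrazine, alkaline NaOH, A505.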

[7] = target: T1, Alanine aminotransferase 1 (Rattus norvegicus); assay: Inhibitory activity against alanine aminotransferase was measured; how it was run: as §2
[8] = target: T1, Alanine aminotransferase 1 (Rattus norvegicus); assay: Effect of cysteine on alanine aminotransferase inhibition by the compound at 10E-5; details: for inhibition: concentration not given here
How it was run: (§3)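 ALT alkaloid-inhibition assay at 30 °C (L-alanine/2-oxoglutarate substrate, pH 7.4 phosphate, 2,4-dinitrophenylhydrazine read-out at 505 nm). Substrate solution contained 10^-2 M of the thiol. Percent inhibition compared against thiol-free substrate.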

[9] = target: T1, Alanine aminotransferase 1 (Rattus norvegicus); assay: Effect of glutathione on alanine aminotransferase inhibition by the compound at 10E-5; details: for inhibition: concentration not given here; how it was run: as §3
[10] = target: T1, Alanine aminotransferase 1 (Rattus norvegicus); assay: Effect of thioethanol on alanine aminotransferase inhibition by the compound at 10E-5; details: for inhibition: concentration not given here; how it was run: as §3
[11] = The stability constant of adduct formation for cysteine at pH 5.28; type: ADME; how it was run: as §1
[12] = The stability constant of adduct formation for cysteine at pH 5.68; type: ADME
How it was run: (§4)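 Thiol–alkaloid adduct stability constants measured by UV-vis spectrophotometry at 20 °C in 10-mm cells. Aqueous solutions held 4×10^-6 M alkaloid, 4×10^-6 to 1.6×10^-2 M thiol and 4×10^-3 M hexadecyltrimethylammonium bromide. Phosphate buffers of ionic strength 0.05 at the stated pH.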

[13] = The stability constant of adduct formation for cysteine at pH 6.25; type: ADME; how it was run: as §4
[14] = The stability constant of adduct formation for glutathione at pH 5.68; type: ADME; how it was run: as §4
[15] = The stability constant of adduct formation for glutathione at pH 6.25; type: ADME; how it was run: as §4
[16] = The stability constant of adduct formation for thioethanol at pH 5.68; type: ADME; how it was run: as §4
[17] = The stability constant of adduct formation for thioethanol at pH 6.25; type: ADME; how it was run: as §4

Row | SMILES | Log K [1] | Log K [2] | Log K [3] | Log K [4] | Log K [5] | Concentration [6] [µM] | ID50 [7] [µM] | Protection [8] [%] | inhibition [8] [%] | Protection [9] [%] | inhibition [9] [%] | Protection [10] [%] | inhibition [10] [%] | Log K [11] | Log K [12] | Log K [13] | Log K [14] | Log K [15] | Log K [16] | Log K [17]
1 | C[n+]1cc2c3c(ccc2c2ccc4cc5c(cc4c21)OCO5)OCO3 [SANGUINARIUM] | 3.33 | 4.64 | 4.79 | 3.77 | 4.01 | 50 | 3.4 | 5 | 74 | 81 | 15 | 75 | 20 | 2.97 | – | – | – | – | – | –
2 | COc1ccc2c(c[n+](C)c3c4cc5c(cc4ccc23)OCO5)c1OC.[Cl-] [CHELERYTHRINE CHLORIDE] | – | – | – | – | – | 30 | 4 | 5 | 40 | 70 | 13 | 55 | 23 | – | 2.74 | 3.09 | 4.39 | 4.39 | 3.46 | 4.05

Source: ChEMBL document CHEMBL1121701, “Inhibition of liver alanine aminotransferase activity by some benzophenanthridine alkaloids” (J Med Chem, 1981)
